Rows were chosen to be rich in hits. Some 27% of all compounds tested hit in one or more screens of this group.
CYP2C19 activ: human CYP2C19 activators, primary screen, biochemical, luminescence | activation factor at 5 µM | 96,000 tested, under 10 active | Cytochrome P450 2C19 (Homo sapiens), P33261 | recombinant CYP2C19, luciferin-H EGE luminescence; stronger effect = higher value; 0 = fully inhibited enzyme, 1 = untreated enzyme;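 active = activation factor of at least 2 at 5 µM in the primary screen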;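 also: 0 = wells with 2.5 mM tranylcypromine and 1 = vehicle-only wells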
Target sequence (P33261 whole entry, looked up): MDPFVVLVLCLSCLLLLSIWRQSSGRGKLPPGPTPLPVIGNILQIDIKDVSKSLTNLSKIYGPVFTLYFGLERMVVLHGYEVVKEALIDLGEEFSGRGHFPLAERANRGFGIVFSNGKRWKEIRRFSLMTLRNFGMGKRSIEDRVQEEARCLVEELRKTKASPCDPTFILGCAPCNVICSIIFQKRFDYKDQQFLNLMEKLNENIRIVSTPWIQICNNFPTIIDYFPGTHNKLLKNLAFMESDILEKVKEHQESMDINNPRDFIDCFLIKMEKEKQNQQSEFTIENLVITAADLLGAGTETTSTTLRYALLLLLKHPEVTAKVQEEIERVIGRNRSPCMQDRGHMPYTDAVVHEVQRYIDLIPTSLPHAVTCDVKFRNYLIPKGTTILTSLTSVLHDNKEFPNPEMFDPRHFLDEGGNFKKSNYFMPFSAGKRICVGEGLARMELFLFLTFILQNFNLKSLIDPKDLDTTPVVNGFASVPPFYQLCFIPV
CYP2C19 inh: blockers of cytochrome P450 2C19 activity – biochemical, luminescence, ADME assay, primary screen; P33261; CYP2C19 Supersomes, luciferin-H EGE luminescence, 30 min; inhibition, % at 5 µM; 21% of 96,000 active; AID 778, 2007;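 active = CYP2C19 inhibition above a set limit at 5 µM in the primary screen, cut at about 50% in these data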;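 also: plate controls were negative control wells for no effect and 2.5 mM tranylcypromine positive control for full effect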
CYP2C9 inh: blockers of cytochrome P450 2C9 activity – biochemical, luminescence, ADME assay, primary screen. P11712. 20% of 96,000 active. inhibition, % at 5 µM. CYP2C9 Supersomes, luciferin-H conversion;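 active = blocking of liver enzyme CYP2C9 beyond about 50% at 5 µM, limit read from the data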
Rev-RRE block: HIV-1 Rev-RRE binding inhibitors, primary screen, biochemical, FRET, protein-RNA interaction. P05866. Rev peptide-RRE RNA binding. inhibition, % at 8 µM. 0.79% of 97,000 active;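 active = inhibition above the screen-wide mean plus 3 SD, cut at about 35% in these data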;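 also: 0% = median DMSO wells and 100% = median Neomycin B control wells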
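Test system – labelled RRE RNA duplex and labelled Rev peptide · Signal – fluorescein-to-Cy5 FRET, 480 nm excitation · Evaluation – % inhibition of FRET ratio versus controls · Benchmarks – DMSO low control, neomycin B high control · Incubation – 5 min RNA-compound premix plus 15 min binding step, 25 °C · Medium – HEPES pH 7.5 salt buffer with EDTA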
Cav3 T inh: Cav3.2 calcium influx blockers – cell-based, Fluo-4 calcium fluorescence, FDSS, MLSMR library, primary screen; Voltage-dependent T-type calcium channel subunit alpha-1H (Homo sapiens), O95180; Cav3.2-expressing cells; stronger effect = lower value; B-score at 10 µM; 4% of 100,000 active; AID 449739, 2010;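 active = single-dose well whose peak fluorescence ratio is a statistical outlier from its plate by either plate-standardised score or position-corrected B-score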
CYP2C9 act: human CYP2C9 activators, primary screen, biochemical, luminescence | recombinant CYP2C9, luciferin-H conversion; stronger effect = higher value; factor 1 = untreated enzyme, 0 = blocked | activation factor at 5 µM | 1.4% of 96,000 active | AID 1024, 2008;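 active = activation factor of 2 or more for CYP2C9 at a 5 µM dose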;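 also: 0 = sulfaphenazole-blocked wells and 1 = vehicle-only wells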
Starred values were filed as active, the others as inactive; x = not tested or not shown.

SMILES | CYP2C19 activ | CYP2C19 inh | CYP2C9 inh | Rev-RRE block | Cav3 T inh | CYP2C9 act
COc1ccc(OCCNS(=O)(=O)c2ccc3oc4ccccc4c3c2)cc1 | 0.7 | 25.7 | 38.9 | -0.5 | -0.395 | 0.6
Cc1ccc(-c2nnn(CC(=O)N(CC(=O)NCC3CCCO3)c3ccccc3)n2)o1 (stereo unspecified) | 0.8 | 17.8 | 11.3 | -4.3 | -0.0123 | 0.9
CCCC(C)C(=O)Nc1ccc(C(N)=O)cc1 (stereo unspecified) | 1.1 | -14.0 | -20.2 | 9.9 | 1.19 | 1.2
CCOC(=O)CSC1=C(C#N)C(c2ccc(C)cc2)C(C(=O)OC)C(=O)N1 (stereo unspecified) | 0.5 | 53.5* | 47.2 | 2.5 | 0.854 | 0.5
Cc1ccc(SCCNC(=O)CN2C(=O)c3ccccc3S2(=O)=O)cc1 | 0.4 | 61.3* | 79.3* | x | -0.117 | 0.2
Cc1ncc([N+](=O)[O-])n1CCO | x | x | x | x | 0.298 | x
O=C(/C=C/c1ccccc1)N1CCN(c2cccc(Cl)n2)CC1 | 0.7 | 25.3 | 45.5 | 6.1 | -0.177 | 0.5
CCc1cc(=O)oc2cc(OCc3nn[nH]n3)ccc12 | 0.8 | 23.3 | 39.5 | 1.7 | 0.186 | 0.6
CCOc1ccc(-n2c(SCC(N)=O)nc3c(c2=O)SCC3)cc1 | 1.2 | -19.7 | 2.6 | x | x | 1
CCc1[nH]nc2c1C(c1ccsc1)C(C#N)=C(N)O2 (stereo unspecified) | x | x | x | 8.6 | 1.17 | x
O=C1C[C@@H](c2ccc(O[C@@H]3O[C@H](CO)[C@@H](O)[C@H](O)[C@H]3O)cc2)Oc2cc(O)ccc21 | x | x | x | x | 0.537 | x
Cc1ccc(OCC(O)CN2C(=O)NC(C)(C)C2=O)cc1 (stereo unspecified) | x | x | x | 3.8 | -0.232 | x
CCCc1nc(SCC(=O)Nc2cc(C)on2)c2ccccc2n1 | 0.9 | 10.4 | 32.0 | -1.6 | x | 0.7
Cc1ccccc1NC1=C(Cl)C(=O)OC1OC(=O)c1ccco1 (stereo unspecified) | 0.7 | 27.9 | 48.4 | 7.7 | 0.232 | 0.5
CN(C)CCn1c(=O)n(Cc2ccco2)c(=O)c2c3c(sc21)CCCCC3 | 0.9 | 6.5 | 16.0 | 5.0 | 0.338 | 0.8
OCC(O)C(O)C(O)C(O)C1NCCS1 (stereo unspecified) | 1.1 | -9.6 | -4.7 | 8.9 | 1.06 | 1
COC(=O)c1ccc(OCCOc2ccccc2)cc1 | 0.3 | 67.2* | 54.4* | 6.3 | -0.879 | 0.5
O=C(CSc1nnc(-c2cc(-c3cccs3)nc3ccccc23)o1)NC1CCCCC1 | 0.9 | 8.1 | 50.4* | 10.7 | 0.248 | 0.5
COc1ccc(C(CC(=O)c2ccc(O)cc2)S(=O)(=O)c2ccc(C)cc2)cc1 (stereo unspecified) | 0.3 | 70.7* | 87.8* | 6.3 | -0.136 | 0.1
OCc1ccccc1CNCc1ccccc1 | 0.4 | 62.0* | 8.4 | 5.9 | 1.21 | 0.9
COc1ccc2cc(C3(C)NC(=O)N(CC(=O)NCCC4=CCCCC4)C3=O)ccc2c1 (stereo unspecified) | 0.9 | 11.9 | 30.8 | 6.2 | -7.37* | 0.7
Cn1c(=O)oc2cc(S(=O)(=O)Nc3ccc4c(c3)OCO4)ccc21 | 0.2 | 79.6* | 53.4* | 26.6 | -0.3 | 0.5
COc1ccc(OC)c(S(=O)(=O)N2CCC(C(=O)N3CCc4ccccc4C3)CC2)c1 | 0.2 | 78.0* | -8.4 | 8.6 | -2.37 | 1.1
CNC(=O)CN(c1ccc(F)cc1)S(=O)(=O)c1cc(C)ccc1OC | 0.2 | 81.6* | 80.2* | 9.1 | -3.55 | 0.2
CC1CCCN(c2nc3c(c(=O)[nH]c(=O)n3C)n2Cc2ccccc2Cl)C1 (stereo unspecified) | 1.1 | -11.5 | 16.6 | 4.8 | -6.1* | 0.8
CCOc1ccc(OCCSc2nc3ccccc3[nH]2)cc1 | x | x | x | 2.6 | -0.815 | x
O=C1OCc2cc(NS(=O)(=O)c3cccs3)ccc21 | 0.2 | 76.3* | 89.3* | 8.6 | 0.299 | 0.1
Cc1ccc(S(=O)(=O)/N=S(/C)c2ccccc2)cc1 (stereo unspecified) | 0.9 | 12.2 | -51.9 | 0.4 | -0.964 | 1.5

Assay outcomes (PubChem)
